According to ChEMBL document CHEMBL3352286, “Submonomer synthesis of azapeptide ligands of the Insulin Receptor Tyrosine Kinase domain” (Bioorg Med Chem Lett, 2014):
Starred links: 1 amine or outer side, 2 acyl side, 3 side chain; linkers in the order of their positions; H or OH if unused. Non-standard residues stand in square brackets, D forms with d. Residues, ends and D or L forms follow the SMILES beside them. azaTyr = O=C(N(Cc1ccc(O)cc1)N[*:1])[*:2]; X1 = O=C(N(Cc1ccc(O)c(O)c1)N[*:1])[*:2]; azaPhe = O=C(N(Cc1ccccc1)N[*:1])[*:2]; X3 = CC[C@H](C)N(N[*:1])C(=O)[*:2]; X2 = O=C(O)CCN(N[*:1])C(=O)[*:2]; AzaAla = CN(N[*:1])C(=O)[*:2]; azaGly = NNC(=O)O

Legend:
[1] = target: Insulin receptor (Homo sapiens) (UniProt P06213); assay: Inhibition of human active insulin receptor tyrosine kinase domain (amino acids 1005 to 1310) assessed as residual autophosphorylation level at 400 uM using 1000 uM ATP and insulin by BCIP/NBT staining based colorimetry and immunoblotting
Sequence of Insulin receptor (Homo sapiens) (P06213 28-758 limits assumed): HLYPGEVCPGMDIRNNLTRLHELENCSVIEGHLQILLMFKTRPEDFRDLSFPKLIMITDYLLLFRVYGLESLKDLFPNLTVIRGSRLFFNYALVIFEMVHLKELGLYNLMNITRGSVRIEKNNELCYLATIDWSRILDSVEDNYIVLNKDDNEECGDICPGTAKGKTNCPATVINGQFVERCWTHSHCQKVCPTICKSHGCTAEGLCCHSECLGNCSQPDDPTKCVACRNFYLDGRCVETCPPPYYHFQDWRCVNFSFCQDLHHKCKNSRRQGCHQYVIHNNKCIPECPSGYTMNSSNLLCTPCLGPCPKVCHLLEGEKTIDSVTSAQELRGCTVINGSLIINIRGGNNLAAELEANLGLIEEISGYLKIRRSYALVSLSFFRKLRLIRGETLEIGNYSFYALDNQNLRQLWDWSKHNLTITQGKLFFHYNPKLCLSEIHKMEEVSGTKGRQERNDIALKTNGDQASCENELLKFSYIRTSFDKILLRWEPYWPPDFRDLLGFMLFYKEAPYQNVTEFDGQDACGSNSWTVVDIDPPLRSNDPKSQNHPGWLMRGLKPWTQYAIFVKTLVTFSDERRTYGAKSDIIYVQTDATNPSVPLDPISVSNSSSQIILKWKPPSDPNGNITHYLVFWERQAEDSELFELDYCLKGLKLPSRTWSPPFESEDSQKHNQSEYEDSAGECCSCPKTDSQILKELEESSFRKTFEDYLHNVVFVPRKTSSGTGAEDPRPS
Sequence of Insulin receptor (Homo sapiens) (P06213 763-1382 limits assumed): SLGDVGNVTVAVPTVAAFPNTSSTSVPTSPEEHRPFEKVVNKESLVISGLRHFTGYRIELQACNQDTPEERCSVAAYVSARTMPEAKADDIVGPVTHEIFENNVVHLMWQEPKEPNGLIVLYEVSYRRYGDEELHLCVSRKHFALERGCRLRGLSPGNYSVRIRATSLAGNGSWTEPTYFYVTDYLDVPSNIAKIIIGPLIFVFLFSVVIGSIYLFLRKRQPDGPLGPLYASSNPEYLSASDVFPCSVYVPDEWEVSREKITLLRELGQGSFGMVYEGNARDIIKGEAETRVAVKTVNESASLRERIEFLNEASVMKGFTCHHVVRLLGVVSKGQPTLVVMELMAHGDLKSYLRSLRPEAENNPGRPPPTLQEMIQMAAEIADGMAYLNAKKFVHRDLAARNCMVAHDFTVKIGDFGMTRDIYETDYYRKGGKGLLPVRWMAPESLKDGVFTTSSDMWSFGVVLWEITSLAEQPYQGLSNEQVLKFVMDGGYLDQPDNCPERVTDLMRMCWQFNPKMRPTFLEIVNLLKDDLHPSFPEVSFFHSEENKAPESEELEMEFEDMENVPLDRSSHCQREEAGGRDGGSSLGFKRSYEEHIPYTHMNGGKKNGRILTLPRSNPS
Summary of the method: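 Recombinant IRTK domain (residues 1005–1310), 200 ng/mL, incubated with 1000 µM ATP and peptide ligand in reaction buffer for 20 min at 37 °C, then quenched. Samples were resolved by denaturing 10% Bis-Tris PAGE and transferred to PVDF, which was blocked overnight in 2% BSA/TBST. Blots were probed with anti-phospho-IR/IGF1R (Tyr1158/1162/1163) and an AP-conjugated goat anti-rabbit IgG, and developed colorimetrically with BCIP/NBT.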

[2] = Retention time of the compound using 2 to 90% MeOH in H2O with 0.1% FA over 15 mins by RP-LC method; type: physicochemical; settings: 0.25 h
Summary of the method: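 Reversed-phase LC with UV detection at 214 nm; gradient of 2–90% MeOH in H2O containing 0.1% formic acid over 15 min; retention time in minutes.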

[3] = Retention time of the compound using 2 to 90% MeCN in H2O with 0.1% FA over 15 mins by RP-LC method; type: physicochemical; settings: 0.25 h
[4] = target: Insulin receptor (Homo sapiens) (UniProt P06213); assay: Stimulation of human active insulin receptor tyrosine kinase domain (amino acids 1005 to 1310) assessed as increase in autophosphorylation at 400 uM using 1000 uM ATP and insulin by BCIP/NBT staining based colorimetry and immunoblotting
[5] = target: Insulin receptor (Rattus norvegicus) (UniProt P15127); assay: Inhibition of rat liver IRTK assessed as reduction in enzyme phosphorylation at 4 mM
Sequence of Insulin receptor (Rattus norvegicus) (P15127 27-759 limits assumed): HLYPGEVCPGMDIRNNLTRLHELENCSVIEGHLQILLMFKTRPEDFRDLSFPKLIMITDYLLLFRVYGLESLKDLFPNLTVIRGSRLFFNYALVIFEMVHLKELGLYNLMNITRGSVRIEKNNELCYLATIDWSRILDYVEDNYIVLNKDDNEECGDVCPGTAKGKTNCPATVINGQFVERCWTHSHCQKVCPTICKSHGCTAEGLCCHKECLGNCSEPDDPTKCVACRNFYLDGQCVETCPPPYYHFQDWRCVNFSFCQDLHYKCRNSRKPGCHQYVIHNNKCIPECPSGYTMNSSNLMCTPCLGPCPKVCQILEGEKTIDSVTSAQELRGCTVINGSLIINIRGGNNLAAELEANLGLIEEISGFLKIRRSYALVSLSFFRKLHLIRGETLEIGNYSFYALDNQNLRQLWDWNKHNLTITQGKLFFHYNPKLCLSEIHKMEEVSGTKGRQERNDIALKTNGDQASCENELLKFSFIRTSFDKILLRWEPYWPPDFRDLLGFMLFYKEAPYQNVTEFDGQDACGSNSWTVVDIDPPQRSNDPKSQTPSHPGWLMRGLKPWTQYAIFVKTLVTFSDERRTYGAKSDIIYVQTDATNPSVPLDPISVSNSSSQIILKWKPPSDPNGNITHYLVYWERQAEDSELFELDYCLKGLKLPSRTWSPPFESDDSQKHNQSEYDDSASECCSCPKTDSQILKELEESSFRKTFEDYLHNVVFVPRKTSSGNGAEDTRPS
Sequence of Insulin receptor (Rattus norvegicus) (P15127 764-1383 limits assumed): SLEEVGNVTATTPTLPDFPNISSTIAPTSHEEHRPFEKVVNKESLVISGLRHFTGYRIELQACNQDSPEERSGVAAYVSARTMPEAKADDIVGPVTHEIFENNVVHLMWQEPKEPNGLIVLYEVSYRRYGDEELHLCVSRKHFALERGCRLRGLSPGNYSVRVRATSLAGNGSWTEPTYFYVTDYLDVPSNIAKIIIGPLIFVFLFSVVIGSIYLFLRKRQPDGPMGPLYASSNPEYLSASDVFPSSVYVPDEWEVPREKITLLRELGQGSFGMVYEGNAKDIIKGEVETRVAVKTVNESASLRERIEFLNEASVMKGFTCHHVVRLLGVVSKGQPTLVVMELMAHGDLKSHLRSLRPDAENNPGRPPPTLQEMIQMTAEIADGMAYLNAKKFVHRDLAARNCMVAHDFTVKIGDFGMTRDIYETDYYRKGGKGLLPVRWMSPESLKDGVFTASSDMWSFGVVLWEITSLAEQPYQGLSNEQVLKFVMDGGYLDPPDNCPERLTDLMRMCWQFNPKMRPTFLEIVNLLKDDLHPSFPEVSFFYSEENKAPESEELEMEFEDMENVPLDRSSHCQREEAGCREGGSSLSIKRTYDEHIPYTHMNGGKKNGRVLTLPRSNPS

[6] = target: Insulin receptor (Homo sapiens) (UniProt P06213); assay: Inhibition of human active insulin receptor tyrosine kinase domain (amino acids 1005 to 1310) assessed as reduction in autophosphorylation at 400 uM using 1000 uM ATP and insulin by BCIP/NBT staining based colorimetry and immunoblotting
[7] = target: Insulin receptor (Homo sapiens) (UniProt P06213); assay: Inhibition of IRTK (unknown origin) assessed as reduction in enzyme phosphorylation at 4 mM

CC(=O)N[C@@H](CC(=O)O)C(=O)NNC(=O)N[C@@H](Cc1ccc(O)cc1)C(=O)N[C@@H](CCC(=O)O)C(=O)N[C@H](C(N)=O)[C@@H](C)O (Ac-D[azaGly]YET-NH2)
Activity [1]: 61%
Retention_time [2]: 6.99 min
Retention_time [3]: 5.04 min

CC[C@H](C)[C@H](NC(=O)[C@H](CC(=O)O)NC(C)=O)C(=O)N[C@@H](Cc1ccc(O)cc1)C(=O)NN(CCC(=O)O)C(=O)N[C@H](C(N)=O)[C@@H](C)O (Ac-DIY[X2]T-NH2)
Activity [1]: 110%
Activity [4]: 10%
Retention_time [2]: 9.61 min
Retention_time [3]: 6.41 min

Ac-DIYET-NH2
inhibition [5]: 80%
inhibition [6]: < 10%
Activity [1]: 82%

CC(=O)N[C@@H](CC(=O)O)C(=O)NN(C)C(=O)N[C@@H](Cc1ccc(O)cc1)C(=O)N[C@@H](CCC(=O)O)C(=O)N[C@H](C(N)=O)[C@@H](C)O (Ac-D[AzaAla]YET-NH2)
Activity [1]: 74%
Retention_time [2]: 7.42 min
Retention_time [3]: 5.26 min

CC[C@H](C)[C@H](NC(=O)[C@H](CC(=O)O)NC(C)=O)C(=O)NN(Cc1ccccc1)C(=O)N[C@@H](CCC(=O)O)C(=O)N[C@H](C(N)=O)[C@@H](C)O (Ac-DI[azaPhe]ET-NH2)
Activity [1]: 67%
Retention_time [2]: 11.76 min
Retention_time [3]: 7.76 min

Ac-DIFET-NH2
inhibition [7]: 20%
Activity [1]: 84%

CC[C@H](C)[C@H](NC(=O)[C@H](CC(=O)O)NC(C)=O)C(=O)NN(Cc1ccc(O)c(O)c1)C(=O)N[C@@H](CCC(=O)O)C(=O)N[C@H](C(N)=O)[C@@H](C)O (Ac-DI[X1]ET-NH2)
Activity [1]: 128%
Activity [4]: 30%
Retention_time [2]: 8.9 min
Retention_time [3]: 6.33 min

CC[C@H](C)[C@H](NC(=O)[C@H](CC(=O)O)NC(C)=O)C(=O)NN(Cc1ccc(O)cc1)C(=O)N[C@@H](CCC(=O)O)C(=O)N[C@H](C(N)=O)[C@@H](C)O (Ac-DI[azaTyr]ET-NH2)
inhibition [6]: 50%
Activity [1]: 40%
Retention_time [2]: 9.95 min
Retention_time [3]: 6.68 min

CC(C)(C)c1cc(C=C(C#N)C#N)cc(Br)c1O
inhibition [6]: 80%

CC[C@H](C)N(NC(=O)[C@H](CC(=O)O)NC(C)=O)C(=O)N[C@@H](Cc1ccc(O)cc1)C(=O)N[C@@H](CCC(=O)O)C(=O)N[C@H](C(N)=O)[C@@H](C)O (Ac-D[X3]YET-NH2)
Activity [1]: 73%
Retention_time [2]: 6.97 min
Retention_time [3]: 5.13 min
